# Results pooled from the literature.
# Each line is one published result; the experiments were not run side by side.
# Target: Serine/threonine-protein kinase PAK 5 (PAK5, Homo sapiens, UniProt Q9P286)
Compound,test,setting,remaining binding [%]
COc1cnc(Nc2cccc(S(N)(=O)=O)c2)nc1N1CCN(c2ccccc2)CC1,"binding, competition with immobilised ligand",1 µM,69
CC1=C(C#N)C(c2ccc3c(c2)c(NC(=O)c2ccccc2C)nn3C)C(C#N)=C(C)N1,"cell-free assay, competition with immobilised ligand",1 µM,100
Cc1cnn2ncc(-c3ccnc(N(C)C)n3)c2c1,binding,1 µM,0
COc1ccc2c(c1)O[C@H](c1ccc(OC)c(OC)c1)C[C@@H]2NC(=O)C1(c2ccc3c(c2)OC(F)(F)O3)CC1,"cell-free assay, competition with immobilised ligand",1 µM,100
CNC(=O)[C@@H]1CC[C@@H](n2c(-c3ccc4cnccc4c3)nc3ccc(C(=O)NCc4cccc(C(N)=O)c4)cc32)C1,"binding, competition with immobilised ligand",1 µM,100
C[C@@H]1CN(c2cc(-c3n[nH]c4ccc(OC5(C)CC5)cc34)ncn2)C[C@H](C)O1,"cell-free assay, competition with immobilised ligand",0.1 µM,86
F[C@@H]1CCN(c2nccc(-c3cnn4ncccc34)n2)C1,binding,1 µM,100
O=C(NCC1CCOCC1)c1n[nH]cc1NC(=O)c1c(F)cccc1F,"binding, competition with immobilised ligand",1 µM,79
CS(=O)(=O)c1cc(C2(NC(=O)c3cncc4c3cnn4-c3ccc(F)cc3)CC2)ccn1,"cell-free assay, competition with immobilised ligand",1 µM,100
O=C(c1ccc(Nc2ncc(Cl)c(-c3ccc(Cl)s3)n2)cc1)N1CCC(N2CCCC2)CC1,"binding, competition with immobilised ligand",1 µM,58
COc1ccc2c(O[C@@H]3C[C@H]4C(=O)N[C@]5(C(=O)O)CC5/C=C\CCCCC[C@H](NC(=O)OC5CCCC5)C(=O)N4C3)cc(-c3csc(NC(=O)C(C)C)n3)nc2c1C (some centres unmarked),"cell-free assay, competition with immobilised ligand",1 µM,100
C[C@@H]1CCN(c2nccc(-c3cnn4ncccc34)n2)C1,binding,1 µM,90
C[C@@]1(Cc2ccc(C#N)cc2)C(=O)N(c2cc(Cl)cc(Cl)c2)c2ncc(C(=O)NC3(c4nc(C5CCC5)no4)CC3)n21,"cell-free assay, competition with immobilised ligand",1 µM,100
CN(c1nccc(-c2cnn3ncccc23)n1)C1CC1,binding,1 µM,100
O=C(NCCCN1CCOCC1)c1ccc(Nc2ncc(Cl)c(-c3ccc(Cl)s3)n2)cc1,"binding, competition with immobilised ligand",1 µM,73
CN(C)c1nccc(-c2cnn3ncccc23)n1,binding,1 µM,92
FC(F)(F)Oc1cccc(-c2cnc3ccc(-c4ccncc4)nn23)c1,"cell-free assay, competition with immobilised ligand",5 µM,43
O=C(c1ccc(Nc2ncc(Cl)c(-c3cc4ccccc4s3)n2)cc1)N1CCC(N2CCCC2)CC1,"binding, competition with immobilised ligand",1 µM,77
Nc1ncc2c(n1)-c1c([nH]c3ccc(C#CC4CC4)cc13)CCCC2,"binding, competition with immobilised ligand",1 µM,97
N[C@H]1CCN(c2nccc(-c3cnn4ncccc34)n2)C1,binding,1 µM,100
